Data as given in ChEMBL document CHEMBL2311495, “Pyrazolo[1,5-c]quinazoline derivatives and their simplified analogues as adenosine receptor antagonists: synthesis, structure-affinity relationships and molecular modeling studies” (Bioorg Med Chem, 2013).

Tests used:
[1] = biological target: T1, Adenosine receptor A3 (Homo sapiens, UniProt P0DMS8); experiment: Activity at human adenosine A3 receptor transfected in CHO cells assessed as Cl-IB-MECA-inhibited cAMP accumulation by scintillation counting; format: functional, cell-based
T1 sequence (P0DMS8 whole entry): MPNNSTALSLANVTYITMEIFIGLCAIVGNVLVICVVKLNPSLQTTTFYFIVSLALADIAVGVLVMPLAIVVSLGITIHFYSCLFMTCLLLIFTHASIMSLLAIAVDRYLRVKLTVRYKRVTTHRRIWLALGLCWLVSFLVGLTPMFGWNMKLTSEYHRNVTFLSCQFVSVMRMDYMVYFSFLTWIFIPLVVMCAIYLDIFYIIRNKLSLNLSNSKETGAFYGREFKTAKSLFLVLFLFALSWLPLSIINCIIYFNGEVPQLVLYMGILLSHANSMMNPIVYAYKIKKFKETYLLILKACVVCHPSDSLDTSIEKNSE
In short: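 hA3-transfected CHO cells (1 × 10⁶/assay), trypsinised, pre-incubated 10 min at 37 °C in buffered salt/glucose medium pH 7.4 with adenosine deaminase 2 IU/ml and Ro 20-1724. cAMP response inhibited by 100 nM Cl-IB-MECA. Stopped with cold 6% TCA, ether-extracted, cAMP read by [³H]cAMP competition binding to beef adrenal binding protein. IC50 as mean ± SEM of four experiments.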

[2] = biological target: T2, Adenosine receptor A2b (Homo sapiens) (UniProt P29275); experiment: Antagonist activity at human adenosine A2b receptor transfected in CHO cells assessed as inhibition of NECA-induced cAMP accumulation at 1 uM by scintillation counting; format: functional, cell-based
T2 sequence (whole entry): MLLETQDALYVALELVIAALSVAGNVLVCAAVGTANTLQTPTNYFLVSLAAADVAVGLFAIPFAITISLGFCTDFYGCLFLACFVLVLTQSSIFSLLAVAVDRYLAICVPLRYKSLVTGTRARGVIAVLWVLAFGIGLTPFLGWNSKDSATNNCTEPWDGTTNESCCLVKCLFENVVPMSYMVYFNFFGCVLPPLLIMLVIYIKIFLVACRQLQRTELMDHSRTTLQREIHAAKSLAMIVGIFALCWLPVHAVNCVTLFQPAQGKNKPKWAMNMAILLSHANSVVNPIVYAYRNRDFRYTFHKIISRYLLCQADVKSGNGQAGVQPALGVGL
In short: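 CHO cells stably expressing hA2B (1 × 10⁶/assay), pre-incubated 10 min at 37 °C, pH 7.4, with adenosine deaminase 2 IU/ml and Ro 20-1724 as PDE inhibitor. Stimulated by 200 nM NECA, compounds tested at 1 µM, result given as percent inhibition. Stopped with cold 6% TCA, ether-extracted, cAMP measured by [³H]cAMP competition with beef adrenal binding protein.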

[3] = biological target: T1, Adenosine receptor A3; experiment: Displacement of [125I]AB-MECA from human adenosine A3 receptor expressed in CHO cells by scintillation counting; format: cell-based
In short: (§1)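 hA3 CHO membranes (50 µg protein) incubated with 0.5 nM [¹²⁵I]AB-MECA in 50 mM Tris-HCl, 10 mM MgCl₂, 1 mM EDTA, pH 7.4, for 120 min at 4 °C. Six to eight ligand concentrations, or single 1 µM for % inhibition. Nonspecific binding defined with 1 µM AB-MECA. Filtration on GF/B, counting. Ki by Cheng–Prusoff, mean ± SEM of four duplicate assays.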

[4] = biological target: T3, Adenosine receptor A1 (Homo sapiens) (UniProt P30542); experiment: Displacement of [3H]DPCPX from human adenosine A1 receptor expressed in CHO cells at 1 uM by scintillation counting; format: cell-based
T3 sequence (whole entry): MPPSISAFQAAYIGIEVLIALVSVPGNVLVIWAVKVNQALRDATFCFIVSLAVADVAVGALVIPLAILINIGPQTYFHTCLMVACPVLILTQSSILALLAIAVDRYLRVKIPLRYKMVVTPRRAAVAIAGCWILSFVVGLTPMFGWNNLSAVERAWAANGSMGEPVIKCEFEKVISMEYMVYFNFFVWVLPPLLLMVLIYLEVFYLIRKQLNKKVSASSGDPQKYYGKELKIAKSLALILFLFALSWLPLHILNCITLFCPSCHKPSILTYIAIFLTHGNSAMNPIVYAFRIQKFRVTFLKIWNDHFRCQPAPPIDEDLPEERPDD
In short: (§2)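 hA1 CHO membranes (50 µg protein) incubated with 1 nM [³H]DPCPX in 50 mM Tris-HCl pH 7.4 for 120 min at 25 °C. Six to eight antagonist concentrations, or 1 µM for % inhibition. Nonspecific binding taken with 1 µM DPCPX. Bound ligand filtered and counted. Ki from IC50 via Cheng–Prusoff, four separate assays in duplicate.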

[5] = biological target: T4, Adenosine receptor A2a (Homo sapiens, UniProt P29274); experiment: Displacement of [3H]ZM241385 from human adenosine A2a receptor expressed in CHO cells at 1 uM by scintillation counting; format: cell-based
T4 sequence (P29274 whole entry): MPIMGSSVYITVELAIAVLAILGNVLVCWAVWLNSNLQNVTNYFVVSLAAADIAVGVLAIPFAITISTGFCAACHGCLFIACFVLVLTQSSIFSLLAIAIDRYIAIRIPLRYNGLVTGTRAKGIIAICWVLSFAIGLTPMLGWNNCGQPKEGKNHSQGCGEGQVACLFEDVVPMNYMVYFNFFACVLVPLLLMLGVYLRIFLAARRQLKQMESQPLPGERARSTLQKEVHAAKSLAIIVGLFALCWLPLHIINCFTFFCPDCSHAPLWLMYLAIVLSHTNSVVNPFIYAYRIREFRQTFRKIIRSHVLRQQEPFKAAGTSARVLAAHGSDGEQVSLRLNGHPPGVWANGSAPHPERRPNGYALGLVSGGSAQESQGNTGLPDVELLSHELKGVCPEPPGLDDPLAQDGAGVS
In short: (§3)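 Membranes of CHO cells expressing hA2A (50 µg protein) incubated with 1 nM [³H]ZM241385 in 50 mM Tris-HCl, 10 mM MgCl₂, pH 7.4, 60 min at 4 °C. Six to eight antagonist concentrations, or 1 µM for percent inhibition. Filtration and counting. Ki by Cheng–Prusoff from IC50, mean ± SEM of four duplicate experiments.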

[6] = biological target: T5, Adenosine receptor A3 (Homo sapiens) (UniProt P0DMS8); experiment: Displacement of [125I]AB-MECA from human adenosine A3 receptor expressed in CHO cells at 1 uM by scintillation counting; format: cell-based; in short: as §1
T5 sequence (whole entry): T1 sequence (P0DMS8 whole entry)

[7] = biological target: T6, Adenosine receptor A1 (Homo sapiens, UniProt P30542); experiment: Displacement of [3H]DPCPX from human adenosine A1 receptor expressed in CHO cells by scintillation counting; format: cell-based; in short: as §2
T6 sequence (P30542 whole entry): T3 sequence (whole entry)

[8] = biological target: T7, Adenosine receptor A2b (Homo sapiens, UniProt P29275); experiment: Antagonist activity at human adenosine A2b receptor transfected in CHO cells assessed as inhibition of NECA-induced cAMP accumulation by scintillation counting; format: functional, cell-based
T7 sequence (P29275 whole entry): T2 sequence (whole entry)

[9] = biological target: T4, Adenosine receptor A2a; experiment: Displacement of [3H]ZM241385 from human adenosine A2a receptor expressed in CHO cells by scintillation counting; format: cell-based; in short: as §3

| SMILES | IC50 [1] [nM] | inhibition [2] [%] | Ki [3] [nM] | inhibition [4] [%] | inhibition [5] [%] | inhibition [6] [%] | Ki [7] [nM] | IC50 [8] [nM] | Ki [9] [nM] |
| --- | --- | --- | --- | --- | --- | --- | --- | --- | --- |
| CCOC(=O)c1nn2c(=O)[nH]c3ccccc3c2c1C(=O)OCC | – | 5 | 101 | 12 | 1 | – | – | – | – |
| O=C(OCc1ccccc1)c1cc2c3ccccc3[nH]c(=O)n2n1 | – | 2 | – | 3 | 4 | 1 | – | – | – |
| CCOC(=O)c1cc2c3ccccc3nc(O)n2n1 | – | 3 | – | 3 | 5 | – | – | – | – |
| Nc1ccccc1-c1cc(-c2ccccc2)n[nH]1 | – | 2 | 680 | 9 | 1 | – | – | – | – |
| Nc1ccccc1-c1cc(-c2ccco2)n[nH]1 | – | 1 | – | 4 | 6 | 1 | – | – | – |
| Nc1ccccc1-c1cc(-c2cccs2)[nH]n1 | – | – | 600 | – | – | – | – | – | – |
| Nc1ccccc1-c1cc(-c2cccs2)n[nH]1 | – | 3 | – | 2 | 1 | – | – | – | – |
| CCOC(=O)c1cc2c3ccccc3[nH]c(=O)n2n1 | – | – | 315 | – | – | – | – | – | – |
| CCOC(=O)c1ccccc1-c1cc(-c2cccs2)n[nH]1 | – | 2 | – | 3 | 1 | 23 | – | – | – |
| CC(C)OC(=O)c1cc2c3ccccc3nc(O)n2n1 | – | 4 | 450 | 1 | 1 | – | – | – | – |
| O=C(NCc1ccccc1)c1cc2c3ccccc3[nH]c(=O)n2n1 | – | 1 | – | 2 | 5 | 25 | – | – | – |
| Oc1ccccc1-c1cc(-c2ccccc2)[nH]n1 | – | 4 | – | 13 | 1 | 7 | – | – | – |
| COC(=O)c1cc2c3ccccc3[nH]c(=O)n2n1 | – | – | 440 | – | – | – | – | – | – |
| Oc1ccccc1-c1n[nH]c(-c2ccccc2)n1 | – | 8 | – | 47 | 2 | 39 | – | – | – |
| COC(=O)c1cc2c3ccccc3nc(O)n2n1 | – | 6 | – | 1 | 3 | – | – | – | – |

Second part, the molecule after the results:

| IC50 [1] [nM] | inhibition [2] [%] | Ki [3] [nM] | inhibition [4] [%] | inhibition [5] [%] | inhibition [6] [%] | Ki [7] [nM] | IC50 [8] [nM] | Ki [9] [nM] | SMILES |
| --- | --- | --- | --- | --- | --- | --- | --- | --- | --- |
| 324 | 2 | 100 | 4 | 1 | – | – | – | – | COc1ccc(-c2cc3c4ccccc4[nH]c(=O)n3n2)cc1 |
| – | 3 | – | 44 | 20 | 18 | – | – | – | Nc1nc2ccccc2c2cc(-c3cccs3)nn12 |
| 82 | 3 | 23 | 6 | 1 | – | – | – | – | Oc1nc2ccccc2c2cc(-c3ccc(Cl)cc3)nn12 |
| – | – | – | – | – | 35 | 35 | 120 | 80 | Nc1nc2ccccc2c2cc(-c3ccco3)nn12 |
| – | 4 | – | 12 | 1 | 28 | – | – | – | Oc1nc2ccccc2c2cc(-c3ccccc3)nn12 |
| – | 2 | 252 | 4 | 1 | – | – | – | – | Oc1nc2ccccc2c2cc(-c3ccccn3)nn12 |
| – | 5 | – | 2 | 9 | – | – | – | – | COc1ccc(-c2cc(-c3ccccc3N)[nH]n2)cc1 |
| – | 3 | – | 7 | 15 | 45 | – | – | – | COc1ccc(-c2cc3c4ccccc4nc(N)n3n2)cc1 |
| 138 | 3 | 80 | 5 | 1 | – | – | – | – | Oc1nc2ccccc2c2cc(-c3ccco3)nn12 |
| – | 1 | 140 | 1 | 11 | – | – | – | – | Oc1nc2ccccc2c2cc(-c3ccccc3F)nn12 |
| 263 | 6 | 40 | 7 | 20 | – | – | – | – | Oc1nc2ccccc2c2cc(-c3cccs3)nn12 |
| 88 | 2 | 25 | 1 | 12 | – | – | – | – | Cc1ccc(-c2cc3c4ccccc4nc(O)n3n2)cc1 |
| – | 4 | 520 | 1 | 1 | – | – | – | – | O=C(Nc1nc2ccccc2c2cc(-c3ccccc3)nn12)c1ccccc1 |
| – | – | 480 | – | – | – | – | – | – | COc1ccc(-c2cc(-c3ccccc3N)n[nH]2)cc1 |
| – | 3 | – | 1 | 5 | 15 | – | – | – | Nc1nc2ccccc2c2cc(-c3ccccc3)nn12 |
